Experimental data taken from the RNAGym collection of RNA variant scans (doi:10.1126/science.aae0568).
Fewer inactive variants are shown than the library holds.

B1: tRNA (parent)
chain: GUUCCGUUGGCGUAAUGGUAACGCGUCUCCCUCCUAAGGAGAAGACUGCGGGUUCGAGUCCCGUACGGAACG

Variants of: B1
Test: yeast fitness relative to wild type (ratio to wild type); higher = fitter; tRNA-Arg(CCU), competitive growth, 37 C, YPD
Outline: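 Changes in genotype frequencies gave Darwinian fitness relative to wild type. Frequencies were read by 100-nucleotide paired-end sequencing of gene amplicons before and after pooled Saccharomyces cerevisiae strains, carrying tRNA-Arg(CCU) gene variants at the native locus, were competed in YPD at 37°C for 24 hours in six replicates. A genotype was kept only with ≥ 100 starting reads, and estimates < 0.5 were set to 0.5.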

Going from GUUCCGUUGGCGUAAUGGUAACGCGUCUCCCGCCUAAGGAGAAGAGUGCGGGUUCGAGUCCCGUACGGAACG [U32G C46G] to GUUCCGUUGGCGUAAUGGUAACGCGUCUCCCUACCAAGGAGAAGAUUGUGGCUUCGAGUCUCGUAUGGAACG [C33A U35C C46U C49U G52C C61U C66U], the yeast fitness falls from 0.757 to ≤ 0.5.

Compared with GUUCCGUUGGCGUAAUGGUAACGCGUCUCCCUACUAAGGAGAAGACAGCGGGUUCGAGUCCCGUACGGAACG [C33A U47A], GUUCCGUUGGCGUAAUGGUAACGCGUCUCCCUACUUAGGAGAAGACUGCGGGUUCGAGUCCCGUACGGAACG [C33A A36U] is lower in yeast fitness: 0.777 for the first, 0.615 for the second.

Compared with GUUCCGUUGGCGUAAUGGUAACGCGUCUCCCUACUAUGGAGAAGACUGCGGGUUCGAGUCCAGUACGGAACG [C33A A37U C62A], GUUCCGUUGGCGUAAUGGUAACGCGUCUCCCUACUAAGGAGAAGACUGCGGGUUCGUGUCCCGUAUGGUACG [C33A A57U C66U A69U] is lower in yeast fitness: 0.503 for the first, ≤ 0.5 for the second.

First: GUUCCGUUGGCGUAAUGGUAACGCGUCUCCCUACUAAGGAGAAGACUGCGGGUUCGAGUCCCGUACGCAACG [C33A G68C]
Second: GUUCCGUUGGCGUAAUGGUAACGCGUCUCCCGCCUAAGGAGAAGACUGCGGGUUCGAGUCCCCUACGGAACG [U32G G63C]
The yeast fitness of the first is higher: 0.744 for the first, 0.571 for the second.

First: GUUCCGUUGGCGUAAUGGUAACGCGUCUCCCGCCUAAGGAGAAGACUGUGGGUUCAAGUCCCGUACGGAACG [U32G C49U G56A]
Second: GUUCCGUUGGCGUAAUGGUAACGCGUCUCCCUACUAACGAGAAGACUGCAGGUUCGAGUCCCGCACGGAACG [C33A G38C G50A U64C]
The yeast fitness of the first is higher: 0.744 for the first, ≤ 0.5 for the second.

GUUCCGUUGGCGUAAUGGUAACGCGUCUCCCGCAUAAAGAGAAGACUGCGGGUUCGAGUCCCGUACGGAGCG [U32G C34A G38A A70G] and GUUCCGUUGGCGUAAUGGUAACGCGUCUCCCUACUAAGGAGAAGACUGCGGGUUCGAGUCCUGUACAGAACG [C33A C62U G67A] cannot be ordered by yeast fitness: ≤ 0.5 for the first, ≤ 0.5 for the second.

First: GUUCCGUUGGCGUAAUGGUAACGCGUCUCCCGCCAGAGGAGAAGACUGCGGGUUCGAGUCCCGUAUGGAACG [U32G U35A A36G C66U]
Second: GUUCCGUUGGCGUAAUGGUAACGCGUCUCCCUACUAAGGAGAUGACUGAGGGUUCGAGUCCCGUACGGAACG [C33A A43U C49A]
The yeast fitness of the first is lower: ≤ 0.5 for the first, 0.591 for the second.

Compared with GUUCCGUUGGCGUAAUGGUAACGCGUCUCCCUGCUAGGGAGAAGACUGUGGGUUCGAGUUCCGUACGGAACG [C33G A37G C49U C60U], GUUCCGUUGGCGUAAUGGUAACGCGUCUCCCGCCUAAGGAGAAGACUCCGGGUUCGACUCCCGUACGGAACG [U32G G48C G58C] is lower in yeast fitness: 0.551 for the first, ≤ 0.5 for the second.

GUUCCGUUGGCGUAAUGGUAACGCGUCUCCCUACUAAGGAGAAGACUGCGGGUACGAGUCCCGUACGGAACG [C33A U54A] and GUUCCGUUGGCGUAAUGGUAACGCGUCUCCCUACUAACGAGAGGACUGCGGGUUCGAGUCCCGUACGGAACG [C33A G38C A43G] cannot be ordered by yeast fitness: ≤ 0.5 for the first, ≤ 0.5 for the second.

Compared with GUUCCGUUGGCGUAAUGGUAACGCGUCUCCCUACUAAGGAGAAGACUGCGGGUUCGAGUGCCGUACGGAACG [C33A C60G], GUUCCGUUGGCGUAAUGGUAACGCGUCUCCCGCCUAAGGAGAAGACAGCGGGUUCGAGUCCCGACCAGAACG [U32G U47A U64A A65C G67A] is lower in yeast fitness: 0.613 for the first, 0.6 for the second.

GUUCCGUUGGCGUAAUGGUAACGCGUCUCCCUACUAAGGAGAAGACUGCGGGUUCGAGUCCCGUGCGGCACG [C33A A65G A69C] and GUUCCGUUGGCGUAAUGGUAACGCGUCUCCCUACUAUGGAGAAGACUGCGGGUUUGCCUCCCGUACGGAACG [C33A A37U C55U A57C G58C] cannot be ordered by yeast fitness: ≤ 0.5 for the first, ≤ 0.5 for the second.

Going from GUUCCGUUGGCGUAAUGGUAACGCGUCUCCCUAAUAAGGAGAAGACUGCGGGUUCAAGUCCCGUACGGAACG [C33A C34A G56A] to GUUCCGUUGGCGUAAUGGUAACGCGUCUCCCGCCUAAGGAGAAGACUACGGGUUCGAGUCCCGUACGGAUCG [U32G G48A A70U], the yeast fitness rises from ≤ 0.5 to 0.553.

First: GUUCCGUUGGCGUAAUGGUAACGCGUCUCCCUACUAAGCACAACACUGCGGGUUCGAGUCCCGUACGGAACG [C33A G39C G41C G44C]
Second: GUUCCGUUGGCGUAAUGGUAACGCGUCUCCCUACUAAGGUGAAGACUGCGGGUUCGAGUCCCGUACGGAACG [C33A A40U]
The yeast fitness of the first is lower: 0.549 for the first, 0.741 for the second.

First: GUUCCGUUGGCGUAAUGGUAACGCGUCUCCCGCCUAAGCAGAAGACUGCGGGUUCGUGACCCGUACGGCACG [U32G G39C A57U U59A A69C]
Second: GUUCCGUUGGCGUAAUGGUAACGCGUCUCCCUACUCAGGAGAAGACUGCGAGUUCGAGUCCCGUACGGAACG [C33A A36C G51A]
The yeast fitness of the first is lower: ≤ 0.5 for the first, 0.721 for the second.

Compared with GUUCCGUUGGCGUAAUGGUAACGCGUCUCCCUACUACGGAGAAGACUGCGGGUUCGAGUCUAGUACGGAACG [C33A A37C C61U C62A], GUUCCGUUGGCGUAAUGGUAACGCGUCUCCCGCCAGAGGAGAAGACUGCGGGUUCGUGUCCCGUACGGAACG [U32G U35A A36G A57U] is lower in yeast fitness: 0.635 for the first, ≤ 0.5 for the second.

Going from GUUCCGUUGGCGUAAUGGUAACGCGUCUCCCGCCUAAGGAGAAGACUGCGGGUUCGAAUCCCGUACGGAACG [U32G G58A] to GUUCCGUUGGCGUAAUGGUAACGCGUCUCCCUGCUCAGGAGAAGACUGAGGGUUCGAGUGCCGUACGGAUCG [C33G A36C C49A C60G A70U], the yeast fitness falls from 0.609 to ≤ 0.5.

GUUCCGUUGGCGUAAUGGUAACGCGUCUCCCGCCUAAGGAGAAGACUGCGGGUACGAGUCCCGUACCGAACG [U32G U54A G67C] and GUUCCGUUGGCGUAAUGGUAACGCGUCUCCCGCCUAAAGAGAAGACUGCGGGUUCGAGUCGCGUACGGAGCG [U32G G38A C61G A70G] cannot be ordered by yeast fitness: ≤ 0.5 for the first, ≤ 0.5 for the second.

Going from GUUCCGUUGGCGUAAUGGUAACGCGUCUCCCGCCUAAGGACAAGAUUGCGGGUUCGAGUCCCGUACGGAACG [U32G G41C C46U] to GUUCCGUUGGCGUAAUGGUAACGCGUCUCCCUACUAAGAUGAAGACUGCGGGUUUGAGUCCUGUACGGAACG [C33A G39A A40U C55U C62U], the yeast fitness falls from 0.647 to ≤ 0.5.

Going from GUUCCGUUGGCGUAAUGGUAACGCGUCUCCCUACUAAGGAGAAGACUGCGGGUUCGAGUCCCGUACGGAACG [C33A] to GUUCCGUUGGCGUAAUGGUAACGCGUCUCCCUGCUAAGGAGAAGACUGCGGGUUCGAGUCCCGUACGGAACG [C33G], the yeast fitness falls from 0.795 to 0.743.
